From ChEMBL document CHEMBL3091368, “Structure-based design, synthesis, and evaluation of imidazo[1,2-b]pyridazine and imidazo[1,2-a]pyridine derivatives as novel dual c-Met and VEGFR2 kinase inhibitors” (Bioorg Med Chem, 2013) come the findings set out here.

Each structure is given as a SMILES string. Converted amounts (≈) assume the structure as drawn. Bounds are passed on as bounds.

Series [1] is described as follows: Clearance in human liver microsomes at 1 umol/L by HPLC analysis. The format is ADME. To be noted: read-out: CLH. In a few lines: (§1)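 Hepatic microsomes at 0.2 mg protein/mL in 50 mmol/L potassium phosphate, pH 7.4, with test compound at 1 µmol/L, incubated at 37 °C. Started by adding an NADPH-generating system (MgCl₂, glucose-6-phosphate, β-NADP⁺, G6P dehydrogenase). Stopped with an equal volume of acetonitrile. Parent compound loss measured by HPLC-UV or LC/MS/MS.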

Series [2] can be described thus: Clearance in mouse liver microsomes at 1 umol/L by HPLC analysis. The format is ADME, Microsome. To be noted: read-out: CLH. Put shortly: as §1
Background: Liver microsomes are vesicles of endoplasmic reticulum, rich in cytochrome P450 enzymes.

A short description of series [3]: Kinetic solubility of the compound in second fluid of disintegration test of Japanese pharmacopoeia containing bile acid at pH 6.8 by HPLC analysis. Type of series: physicochemical. To be noted: read-out: Kinetic_solubility. In a few lines:
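Kinetic solubility in JP second disintegration fluid with bile acid. Compound DMSO solutions added in small volumes to the aqueous buffer and incubated. Precipitate removed by filter-plate filtration, and dissolved compound in the filtrate quantified by HPLC.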

On to `Cc1ccc(C(=O)Nc2ccc(Oc3ccc4nc(NC(=O)C5CC5)cn4c3)c(F)c2)c(=O)n1-c1ccccc1.Cl`, for which the microsomal CLint at 1 µM in series [1] came to 6 µL/min/mg; in series [2], 10 µL/min/mg. Besides, the solubility kinetic in series [3] is over 110 µg/mL.

`Cc1ccc(C(=O)Nc2ccc(Oc3ccc4nc(NC(=O)C5CC5)cn4c3)c(F)c2)c(=O)n1-c1ccccc1`: the solubility kinetic in series [3] was found to be 92 µg/mL (≈ 171 µM).

Regarding `O=C(Nc1ccc(Oc2ccc3nc(NC(=O)C4CC4)cn3c2)c(F)c1)c1cccn(-c2ccccc2)c1=O`, the microsomal CLint at 1 µM in series [1] turned out to be 5 µL/min/mg; in series [2] it was 15 µL/min/mg. Besides, the solubility kinetic in series [3] worked out at 4.7 µg/mL (≈ 8.98 µM).

For `Cc1ccc(C(=O)Nc2ccc(Oc3ccc4nc(NC(=O)C5CC5)cn4n3)c(F)c2)c(=O)n1-c1ccccc1`, the microsomal CLint at 1 µM in series [1] was 11 µL/min/mg; in series [2], 8 µL/min/mg. The solubility kinetic in series [3] was over 140 µg/mL.

As for `O=C(Nc1ccc(Oc2ccc3nc(NC(=O)C4CC4)cn3n2)c(F)c1)c1cccn(-c2ccccc2)c1=O`, the microsomal CLint at 1 µM in series [1] turned out to be 3 µL/min/mg; in series [2], 11 µL/min/mg. In addition, the solubility kinetic in series [3] worked out at 3.2 µg/mL (≈ 6.1 µM).
